The structures appear in SMILES notation. Some results are limits rather than exact numbers.

Experiment [1] deals with T1, 5-hydroxytryptamine receptor 1F (Homo sapiens, UniProt P30939).
T1 sequence (P30939 whole entry): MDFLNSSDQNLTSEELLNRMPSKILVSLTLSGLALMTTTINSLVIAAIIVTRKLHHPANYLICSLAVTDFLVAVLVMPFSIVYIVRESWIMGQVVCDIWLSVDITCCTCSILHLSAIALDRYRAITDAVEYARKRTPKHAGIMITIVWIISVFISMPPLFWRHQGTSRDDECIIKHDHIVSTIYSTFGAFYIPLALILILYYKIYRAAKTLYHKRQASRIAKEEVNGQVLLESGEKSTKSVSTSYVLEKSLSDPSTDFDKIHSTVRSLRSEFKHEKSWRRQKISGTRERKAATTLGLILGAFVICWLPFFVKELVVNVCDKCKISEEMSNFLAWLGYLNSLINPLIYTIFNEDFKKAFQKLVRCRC
Briefly: In vitro effective concentration for stimulation of [35S]GTP-gamma-S, binding in mouse LM(tk-)cells expressing the human 5-hydroxytryptamine 1F receptor. It counts as functional. (In general: GTPγS resists hydrolysis and so accumulates on activated G proteins.)

In experiment [2] the test system is Cavia porcellus. The experiment can be described thus: In vivo efficacy in neurogenic plasma protein extravasation screen using guinea pig neurogenic PPE assay (1 ng/kg, po) at 1 hr postdose. It counts as functional. In outline: (§1)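 Guinea pig neurogenic dural PPE screen. Single oral dose of 1 ng/kg, then unilateral trigeminal ganglion stimulation with Evan's blue-labelled plasma protein leakage. Read-out is the fluorescence ratio of stimulated to unstimulated dura at 1 h or 24 h postdose. A ratio near 1 means full efficacy; near 1.8 means ineffective.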

The target of experiment [3] is 5-hydroxytryptamine receptor 1D (Homo sapiens, UniProt P28221). Briefly: In vitro binding affinity by radioligand binding assay using cell line expressing human 5-hydroxytryptamine 1D receptor. In outline:
(§2)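 Ki (nM) from radioligand binding on cell lines each expressing one human serotonin receptor subtype. Values are means of at least three determinations with SEM. ND: Ki not determined, when a 10⁻⁷ M test ligand gave <50% displacement of radioligand.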

Experiment [4] relates to Cavia porcellus. Briefly: In vivo efficacy in neurogenic plasma protein extravasation screen using guinea pig neurogenic PPE assay (1 ng/kg, po) at 24 hr postdose. It counts as functional. The essentials:
as §1

Experiment [5] has as its target 5-hydroxytryptamine receptor 1B (Homo sapiens, UniProt P28222). Briefly: In vitro binding affinity by radioligand binding assay using cell line expressing human 5-hydroxytryptamine 1B receptor. The essentials: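 Ki (nM) from radioligand binding on cell lines each expressing one human serotonin receptor subtype. Values are means of at least three determinations with SEM.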

The target of experiment [6] is T2, 5-hydroxytryptamine receptor 1F (Homo sapiens) (UniProt P30939).
T2 sequence (whole entry): T1 sequence (P30939 whole entry)
The experiment can be described thus: Maximum stimulation of [35S]GTP-gamma-S, binding expressed relative to the maximal effect of 5-hydroxytryptamine […]. It counts as functional.

Experiment [7] deals with T3, 5-hydroxytryptamine receptor 1A (Homo sapiens, UniProt P08908).
T3 sequence (P08908 whole entry): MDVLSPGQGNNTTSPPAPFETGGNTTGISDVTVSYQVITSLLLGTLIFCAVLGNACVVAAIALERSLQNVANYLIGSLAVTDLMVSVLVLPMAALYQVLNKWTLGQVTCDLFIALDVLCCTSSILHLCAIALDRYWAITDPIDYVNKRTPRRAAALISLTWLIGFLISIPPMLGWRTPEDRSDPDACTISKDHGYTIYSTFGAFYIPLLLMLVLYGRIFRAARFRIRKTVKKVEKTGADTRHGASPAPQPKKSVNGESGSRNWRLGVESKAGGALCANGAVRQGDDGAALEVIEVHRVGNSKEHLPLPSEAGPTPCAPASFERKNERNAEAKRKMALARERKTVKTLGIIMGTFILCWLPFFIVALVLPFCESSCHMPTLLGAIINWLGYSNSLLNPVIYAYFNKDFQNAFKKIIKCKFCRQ
The experiment can be described thus: In vitro binding affinity by radioligand binding assay using cell line expressing human 5-hydroxytryptamine 1A receptor. The essentials:
as §2

Experiment [8] has as its target T1, 5-hydroxytryptamine receptor 1F. The experiment can be described thus: In vitro binding affinity was determined by radioligand binding assay using cell line expressing human 5-hydroxytryptamine 1F receptor. In outline: as §2
The species entered for experiment [9] is Oryctolagus cuniculus. Briefly: In vitro contractile response in rabbit saphenous vein. It counts as functional. In outline: (§3)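 Rabbit saphenous vein rings. Maximal contraction is expressed as % of the contraction induced by KCl (67 mM), with the concentration giving the maximal response recorded. Means (SEM) of three to seven determinations.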
The species named for experiment [10] is Oryctolagus cuniculus. Briefly: In vitro concentration of maximum contractile response in rabbit saphenous vein. It counts as functional. The essentials:
as §3

Experiment [11] has as its target T1, 5-hydroxytryptamine receptor 1F. Briefly: In vitro effective concentration for stimulation of [35S]GTP-gamma-S, binding in mouse LM(tk-)cells expressing the human 5-HT1F receptor. It counts as functional.
For experiment [12], the target named is 5-hydroxytryptamine receptor 7 (Homo sapiens, UniProt P34969). The experiment can be described thus: In vitro binding affinity by radioligand binding assay using cell line expressing human 5-hydroxytryptamine 7 receptor.
Experiment [13] has as its target T4, 5-hydroxytryptamine receptor 2C (Homo sapiens, UniProt P28335).
T4 sequence (P28335 whole entry): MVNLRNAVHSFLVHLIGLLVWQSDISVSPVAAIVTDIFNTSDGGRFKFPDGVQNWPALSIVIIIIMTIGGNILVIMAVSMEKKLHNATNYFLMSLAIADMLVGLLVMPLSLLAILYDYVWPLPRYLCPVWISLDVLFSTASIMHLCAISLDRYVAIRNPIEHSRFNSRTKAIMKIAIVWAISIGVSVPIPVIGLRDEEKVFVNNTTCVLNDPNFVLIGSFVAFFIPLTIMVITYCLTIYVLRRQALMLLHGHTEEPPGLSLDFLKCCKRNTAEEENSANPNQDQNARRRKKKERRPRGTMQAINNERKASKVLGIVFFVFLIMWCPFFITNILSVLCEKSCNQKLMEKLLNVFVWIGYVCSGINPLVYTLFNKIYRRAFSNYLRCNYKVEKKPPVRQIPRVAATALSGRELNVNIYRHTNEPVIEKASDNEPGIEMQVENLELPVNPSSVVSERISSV
The experiment can be described thus: In vitro binding affinity by radioligand binding assay using cell line expressing human 5-hydroxytryptamine 2C receptor.

The target in experiment [14] is 5-hydroxytryptamine receptor 2A (Homo sapiens, UniProt P28223). Briefly: In vitro binding affinity by radioligand binding assay using cell line expressing human 5-hydroxytryptamine 2A receptor.
Experiment [15] addresses 5-hydroxytryptamine receptor 6 (Homo sapiens, UniProt P50406). Briefly: In vitro binding affinity by radioligand binding assay using cell line expressing human 5-hydroxytryptamine 6 receptor.
Experiment [16] concerns the target 5-hydroxytryptamine receptor 1E (Homo sapiens, UniProt P28566). Briefly: In vitro binding affinity by radioligand binding assay using cell line expressing human 5-hydroxytryptamine 1E receptor.
In experiment [17] the target is 5-hydroxytryptamine receptor 2B (Homo sapiens, UniProt P41595). Briefly: In vitro binding affinity by radioligand binding assay using cell line expressing human 5-hydroxytryptamine 2B receptor.
Experiment [18] has as its target 5-hydroxytryptamine receptor 4 (Homo sapiens, UniProt Q13639). The experiment can be described thus: In vitro binding affinity by radioligand binding assay using cell line expressing human 5-hydroxytryptamine 4 receptor.

5-hydroxytryptamine receptor 1D, sequence (P28221 whole entry): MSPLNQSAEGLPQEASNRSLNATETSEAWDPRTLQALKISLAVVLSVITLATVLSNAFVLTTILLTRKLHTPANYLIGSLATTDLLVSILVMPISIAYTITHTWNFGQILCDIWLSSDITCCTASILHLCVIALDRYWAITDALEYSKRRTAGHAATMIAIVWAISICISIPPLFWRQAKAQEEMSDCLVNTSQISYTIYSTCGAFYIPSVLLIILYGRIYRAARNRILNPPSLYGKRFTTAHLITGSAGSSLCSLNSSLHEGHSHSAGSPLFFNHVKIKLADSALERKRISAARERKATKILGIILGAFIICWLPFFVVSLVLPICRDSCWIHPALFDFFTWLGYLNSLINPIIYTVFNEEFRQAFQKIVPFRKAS
5-hydroxytryptamine receptor 1B, sequence (P28222 whole entry): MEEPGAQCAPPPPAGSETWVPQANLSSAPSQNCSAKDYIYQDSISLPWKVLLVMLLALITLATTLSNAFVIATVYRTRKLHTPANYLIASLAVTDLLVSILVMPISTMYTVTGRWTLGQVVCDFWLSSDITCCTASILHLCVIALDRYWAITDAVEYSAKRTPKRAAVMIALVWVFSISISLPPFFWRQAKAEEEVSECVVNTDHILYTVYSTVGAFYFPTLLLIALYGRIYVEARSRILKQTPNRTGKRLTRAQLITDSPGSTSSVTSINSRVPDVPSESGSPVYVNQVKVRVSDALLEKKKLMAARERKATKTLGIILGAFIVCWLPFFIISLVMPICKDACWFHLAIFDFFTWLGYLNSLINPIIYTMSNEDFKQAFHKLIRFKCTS
5-hydroxytryptamine receptor 1E, sequence (P28566 whole entry): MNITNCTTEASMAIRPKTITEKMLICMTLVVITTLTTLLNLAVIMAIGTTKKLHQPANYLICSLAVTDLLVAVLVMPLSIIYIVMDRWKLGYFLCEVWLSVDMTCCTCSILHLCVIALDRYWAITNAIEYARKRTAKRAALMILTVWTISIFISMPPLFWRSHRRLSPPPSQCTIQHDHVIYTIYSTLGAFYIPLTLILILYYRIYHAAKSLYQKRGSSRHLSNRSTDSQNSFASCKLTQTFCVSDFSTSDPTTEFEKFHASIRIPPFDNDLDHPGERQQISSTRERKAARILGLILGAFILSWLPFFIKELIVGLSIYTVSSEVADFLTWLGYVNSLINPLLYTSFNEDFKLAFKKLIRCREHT
5-hydroxytryptamine receptor 4, sequence (Q13639 whole entry): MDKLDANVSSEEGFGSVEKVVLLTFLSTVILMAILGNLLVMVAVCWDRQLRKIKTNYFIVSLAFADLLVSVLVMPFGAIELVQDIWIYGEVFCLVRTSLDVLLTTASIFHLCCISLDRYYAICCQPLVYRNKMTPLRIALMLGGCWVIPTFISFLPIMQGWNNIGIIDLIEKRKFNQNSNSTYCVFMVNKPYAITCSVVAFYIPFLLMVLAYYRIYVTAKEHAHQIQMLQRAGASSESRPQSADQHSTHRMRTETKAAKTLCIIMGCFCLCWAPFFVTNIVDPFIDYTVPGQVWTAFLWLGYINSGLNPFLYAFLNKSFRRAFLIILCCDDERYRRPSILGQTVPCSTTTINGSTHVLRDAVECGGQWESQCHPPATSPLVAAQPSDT
5-hydroxytryptamine receptor 2B, sequence (P41595 whole entry): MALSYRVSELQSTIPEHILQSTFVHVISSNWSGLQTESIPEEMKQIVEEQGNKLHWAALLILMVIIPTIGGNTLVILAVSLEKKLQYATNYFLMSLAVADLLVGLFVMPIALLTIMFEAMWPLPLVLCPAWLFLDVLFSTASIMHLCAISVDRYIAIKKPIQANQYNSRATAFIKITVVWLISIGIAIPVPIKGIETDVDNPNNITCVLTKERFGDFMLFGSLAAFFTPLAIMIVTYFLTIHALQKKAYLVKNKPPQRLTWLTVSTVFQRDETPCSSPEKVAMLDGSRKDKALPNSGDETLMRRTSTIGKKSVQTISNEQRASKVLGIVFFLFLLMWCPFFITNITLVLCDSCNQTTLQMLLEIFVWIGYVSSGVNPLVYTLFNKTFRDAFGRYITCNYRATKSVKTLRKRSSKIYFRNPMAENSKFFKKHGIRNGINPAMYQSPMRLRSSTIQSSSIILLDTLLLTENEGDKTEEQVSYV
5-hydroxytryptamine receptor 6, sequence (P50406 whole entry): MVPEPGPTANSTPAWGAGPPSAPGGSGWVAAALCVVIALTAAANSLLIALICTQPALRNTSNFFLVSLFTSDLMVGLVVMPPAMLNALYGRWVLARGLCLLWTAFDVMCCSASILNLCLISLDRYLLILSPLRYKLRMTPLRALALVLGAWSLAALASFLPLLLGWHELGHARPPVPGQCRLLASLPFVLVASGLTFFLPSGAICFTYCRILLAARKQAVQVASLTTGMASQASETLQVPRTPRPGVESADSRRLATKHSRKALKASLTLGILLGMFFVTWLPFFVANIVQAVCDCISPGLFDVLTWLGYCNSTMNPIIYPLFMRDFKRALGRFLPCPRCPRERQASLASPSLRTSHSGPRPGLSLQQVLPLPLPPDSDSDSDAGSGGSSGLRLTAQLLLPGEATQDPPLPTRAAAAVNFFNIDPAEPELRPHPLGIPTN
5-hydroxytryptamine receptor 2A, sequence (P28223 whole entry): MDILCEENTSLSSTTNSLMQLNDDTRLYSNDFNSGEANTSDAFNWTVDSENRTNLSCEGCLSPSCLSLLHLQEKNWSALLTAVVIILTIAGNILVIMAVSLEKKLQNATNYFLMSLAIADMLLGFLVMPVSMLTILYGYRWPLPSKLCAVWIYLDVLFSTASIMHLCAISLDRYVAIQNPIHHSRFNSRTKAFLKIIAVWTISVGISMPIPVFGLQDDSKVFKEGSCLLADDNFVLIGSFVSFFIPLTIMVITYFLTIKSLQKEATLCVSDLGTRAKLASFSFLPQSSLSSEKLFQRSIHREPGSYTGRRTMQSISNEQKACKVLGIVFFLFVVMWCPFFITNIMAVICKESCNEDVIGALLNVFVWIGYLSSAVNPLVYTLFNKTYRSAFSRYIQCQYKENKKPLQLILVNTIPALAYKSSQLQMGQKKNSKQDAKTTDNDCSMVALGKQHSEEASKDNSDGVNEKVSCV
5-hydroxytryptamine receptor 7, sequence (P34969 whole entry): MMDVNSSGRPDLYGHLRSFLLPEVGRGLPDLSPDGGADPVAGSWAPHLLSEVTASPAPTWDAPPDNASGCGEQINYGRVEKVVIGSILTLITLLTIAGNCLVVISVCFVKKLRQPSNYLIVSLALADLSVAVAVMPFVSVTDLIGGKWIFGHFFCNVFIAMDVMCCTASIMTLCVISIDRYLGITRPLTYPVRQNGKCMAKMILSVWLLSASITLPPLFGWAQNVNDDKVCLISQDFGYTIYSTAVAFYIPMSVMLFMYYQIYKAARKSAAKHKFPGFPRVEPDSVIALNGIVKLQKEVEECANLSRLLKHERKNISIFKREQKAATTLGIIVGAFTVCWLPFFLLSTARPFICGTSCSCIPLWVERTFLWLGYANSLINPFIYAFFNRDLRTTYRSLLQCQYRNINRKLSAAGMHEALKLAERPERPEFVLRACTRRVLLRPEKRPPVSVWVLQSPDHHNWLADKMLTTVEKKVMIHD

What is called EC50 is the concentration needed to bring the measured effect to its halfway point. Low readings indicate an effect from little substance, high ones a need for much substance. Usually Ki stands for the dissociation constant of the complex between target and ligand, obtained from inhibition or displacement. Low values mean a stronger hold on the target, high ones a looser hold on the target. One may read the Emax as the maximal effect, on the per cent scale that the assay sets. `CN1CCC(c2c[nH]c3ccc(NC(=O)c4ccsc4)nc23)CC1` showed an EC50 in experiment [1] of 9.4 nM. The Efficacy with Cavia porcellus [2] is listed as 1; with Cavia porcellus [4], 1.6. Also, the Ki in experiment [3] came out at 810 nM; in [5] it was 1000 nM; in experiment [7] it was 400 nM; in experiment [8], 7.4 nM. This compound returned an Emax in [6] of 84%. Also, the Response in the experiment listed under Oryctolagus cuniculus [9] is on record as 0%.

Consider `CC(=O)Nc1ccc2[nH]cc(C3CCN(C)CC3)c2n1`, for which the results for the Efficacy in the experiment with Cavia porcellus [2] and with Cavia porcellus [4] were 1 and 1.1, respectively. For the same compound, the Ki was 250 nM in experiment [3], 270 nM in [5], 620 nM in [7] and 5 nM in experiment [8]. In addition, the “Concentration of max response” value in the experiment listed under Oryctolagus cuniculus [10] turned out to be 30 µM. For the same compound, the EC50 in experiment [11] was determined as 36 nM. The compound further came in with an Emax in experiment [6] of 98%. In addition, the Response in the experiment listed under Oryctolagus cuniculus [9] is recorded as 5.7%.

Regarding `CN1CCC(c2c[nH]c3ccc(NC(=O)C4CC4)nc23)CC1`, it took 34 nM to reach a half-maximal effect in [1] (EC50). The Efficacy in the experiment on Cavia porcellus [2] was 1.4. The Ki in experiment [3] worked out at 1800 nM; in [5], 1700 nM; in experiment [7], 1400 nM; in experiment [8], 9.8 nM. This compound also showed an Emax in [6] of 77%. Further, in the experiment listed under Oryctolagus cuniculus [9], the Response is recorded as 2.3%.

Consider `CN1CCC(c2c[nH]c3ccc(NC(=O)c4ccc(F)cc4)nc23)CC1`, for which the Ki was 730 nM in experiment [3]; more than 5000 nM in experiment [12]; 1200 nM in experiment [5]; 1900 nM in [13]; 4800 nM in experiment [14]; more than 10000 nM in experiment [15]. For the same compound, the Ki was 56 nM in experiment [7]; 7.6 nM in [8]; 660 nM in experiment [16]; more than 10000 nM in [17]; 4000 nM in experiment [18]. In addition, the Response in the experiment listed under Oryctolagus cuniculus [9] is 16%.

`CN1CCC(c2c[nH]c3ccc(NC(=O)C4CCC4)nc23)CC1` registered an EC50 in [1] of 21 nM. For the same compound, the Ki in [3] is 900 nM; in experiment [5] it was 380 nM; in experiment [7], 2000 nM; in [8] it was 8.7 nM. In experiment [6], this compound gave an Emax of 81%. In the experiment filed under Oryctolagus cuniculus [9], the Response is 17%.

In experiment [1], `CCC(=O)Nc1ccc2[nH]cc(C3CCN(C)CC3)c2n1` came in with an EC50 of 32 nM. The Efficacy in the experiment with Cavia porcellus [2] amounted to 1.2; with Cavia porcellus [4], 1. In addition, the Ki in experiment [3] is 730 nM; in experiment [5] it was 720 nM; in [13] it was 310 nM; in [14], 3400 nM; in [15] it was 1120 nM; in [7], 1000 nM. Further, the Ki in experiment [8] was 5.5 nM; in experiment [16], 770 nM; in experiment [17], more than 10000 nM; in experiment [18], 2400 nM. The compound further had an Emax in experiment [6] of 88%. Moreover, the Response in the experiment filed under Oryctolagus cuniculus [9] was found to be 3%.

`CCCC(=O)Nc1ccc2[nH]cc(C3CCN(C)CC3)c2n1` registered an EC50 in experiment [1] of 13 nM. The compound further gave a maximal response (Emax) in [6] of 94%. For the same compound, in experiment [8], the affinity corresponds to a Ki of 6.9 nM. In the experiment listed under Oryctolagus cuniculus [9], this compound had a Response of 12.4%.

On to `CN1CCC(c2c[nH]c3ccc(NC(=O)c4ccccc4)nc23)CC1`, for which the values for the Efficacy with Cavia porcellus [2] and with Cavia porcellus [4] were 1.1 and 1.6, respectively. Also, the inhibition constant (Ki) in experiment [3] is 1000 nM; in [5], 820 nM; in experiment [7], 72 nM; in experiment [8], 7.3 nM. In the experiment filed under Oryctolagus cuniculus [9], this compound came in with a Response of 0%.

For the compound `CN1CCC(c2c[nH]c3ccc(NC(=O)c4ccc(C#N)cc4)nc23)CC1`, the Efficacy with Cavia porcellus [2] was 1.5. Moreover, the Ki in experiment [3] came to 380 nM; in [5], 310 nM; in experiment [7], 31 nM; in experiment [8] it was 7.2 nM. The “Concentration of max response” value in the experiment listed under Oryctolagus cuniculus [10] was determined as 30 µM. The compound also returned a Response in the experiment filed under Oryctolagus cuniculus [9] of 1.1%.

The record behind these values is ChEMBL document CHEMBL1145835, “Novel potent 5-HT(1F) receptor agonists: structure-activity studies of a series of substituted N-[3-(1-methyl-4-piperidinyl)-1H-pyrrolo[3,2-b]pyridin-5-yl]amides” (J Med Chem, 2003).
